From ChEMBL document CHEMBL4033712, “Synthesis and biological evaluation of new C-12(α/β)-(N-) sulfamoyl-phenylamino-14-deoxy-andrographolide derivatives as potent anti-cancer agents” (Bioorg Med Chem Lett, 2017)

Columns and labels:
Format in all cases: functional
K562 = test: Growth inhibition of human K562 cells incubated for 48 hrs by sulforhodamine B assay; conditions: K562, 48 h
Outline: (§1)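 NCI-60 five-dose screen at 0.01, 0.1, 1, 10 and 100 µM, 48 h incubation, sulforhodamine B end point. GI50 (50% decrease in net growth), TGI (total growth inhibition) and LC50 (net 50% loss of initial cells) taken from log concentration versus % growth inhibition curves.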

NCI-H322M = test: Growth inhibition of human NCI-H322M cells incubated for 48 hrs by sulforhodamine B assay; outline: as §1
NCI-H522 = test: Growth inhibition of human NCI-H522 cells incubated for 48 hrs by sulforhodamine B assay; conditions: NCI-H522, 48 h; outline: as §1
COLO 205 = test: Growth inhibition of human COLO205 cells incubated for 48 hrs by sulforhodamine B assay; conditions: COLO 205, 48 h; outline: as §1
HCC 2998 = test: Growth inhibition of human HCC2998 cells incubated for 48 hrs by sulforhodamine B assay; conditions: HCC 2998, 48 h; outline: as §1
HCT-116 = test: Growth inhibition of human HCT116 cells incubated for 48 hrs by sulforhodamine B assay; conditions: HCT-116, 48 h; outline: as §1
HT-29 = test: Growth inhibition of human HT-29 cells incubated for 48 hrs by sulforhodamine B assay; conditions: HT-29, 48 h; outline: as §1
SF-268 = test: Growth inhibition of human SF268 cells incubated for 48 hrs by sulforhodamine B assay; conditions: SF-268, 48 h
Outline: (§2)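 NCI 60 human tumour cell line panel, five-dose study at 0.01, 0.1, 1, 10 and 100 µM, 48 h incubation. Sulforhodamine B protein-binding dye end point. GI50 (50% decrease in net cell growth), TGI (total growth inhibition) and LC50 (net 50% loss of initial cells) read from log concentration versus % growth inhibition curves.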

SNB-19 [1] = test: Growth inhibition of human SNB19 cells incubated for 48 hrs by sulforhodamine B assay; conditions: SNB-19, 48 h; outline: as §2
SNB-75 = test: Growth inhibition of human SNB75 cells incubated for 48 hrs by sulforhodamine B assay; conditions: SNB-75, 48 h; outline: as §2
U-251 = test: Growth inhibition of human U251 cells incubated for 48 hrs by sulforhodamine B assay; conditions: U-251, 48 h; outline: as §2
LOX IMVI = test: Growth inhibition of human LOXIMVI cells incubated for 48 hrs by sulforhodamine B assay; outline: as §1
M14 = test: Growth inhibition of human M14 cells incubated for 48 hrs by sulforhodamine B assay; conditions: M14, 48 h; outline: as §1
SK-MEL-2 = test: Growth inhibition of human SK-MEL-2 cells incubated for 48 hrs by sulforhodamine B assay; conditions: SK-MEL-2, 48 h; outline: as §2
SK-MEL-28 = test: Growth inhibition of human SK-MEL-28 cells incubated for 48 hrs by sulforhodamine B assay; conditions: SK-MEL-28, 48 h; outline: as §2
SK-MEL-5 = test: Growth inhibition of human SK-MEL-5 cells incubated for 48 hrs by sulforhodamine B assay; conditions: SK-MEL-5, 48 h; outline: as §2
OVCAR-3 = test: Growth inhibition of human OVCAR3 cells incubated for 48 hrs by sulforhodamine B assay; conditions: OVCAR-3, 48 h; outline: as §1
OVCAR-4 = test: Growth inhibition of human OVCAR4 cells incubated for 48 hrs by sulforhodamine B assay; conditions: OVCAR-4, 48 h; outline: as §1
OVCAR-5 = test: Growth inhibition of human OVCAR5 cells incubated for 48 hrs by sulforhodamine B assay; conditions: OVCAR-5, 48 h; outline: as §1
OVCAR-8 = test: Growth inhibition of human OVCAR8 cells incubated for 48 hrs by sulforhodamine B assay; conditions: OVCAR-8, 48 h; outline: as §1
786-0 = test: Growth inhibition of human 786-0 cells incubated for 48 hrs by sulforhodamine B assay; conditions: 786-0, 48 h; outline: as §1
A498 = test: Growth inhibition of human A498 cells incubated for 48 hrs by sulforhodamine B assay; conditions: A498, 48 h; outline: as §1
ACHN = test: Growth inhibition of human ACHN cells incubated for 48 hrs by sulforhodamine B assay; outline: as §1
RXF 393 = test: Growth inhibition of human RXF393 cells incubated for 48 hrs by sulforhodamine B assay; conditions: RXF 393, 48 h; outline: as §2
MCF7 = test: Growth inhibition of human MCF7 cells incubated for 48 hrs by sulforhodamine B assay; conditions: MCF7, 48 h; outline: as §1
Hs-578T = test: Growth inhibition of human Hs 578T cells incubated for 48 hrs by sulforhodamine B assay; outline: as §1
BT-549 = test: Growth inhibition of human BT549 cells incubated for 48 hrs by sulforhodamine B assay; conditions: BT-549, 48 h; outline: as §1
T47D = test: Growth inhibition of human T47D cells incubated for 48 hrs by sulforhodamine B assay; outline: as §2
SNB-19 [2] = test: Anticancer activity against human SNB19 cells assessed as cell growth at 10 uM after 48 hrs by sulforhodamine B assay relative to control; conditions: SNB-19, 48 h, read-out: Activity
Outline: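 Single-dose NCI-60 panel screen: compound added at 10 µM and the culture incubated 48 h. The end point was read by protein staining with sulforhodamine B. The value is percent growth of treated cells relative to untreated control cells, reported as a mean graph across the panel.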

[3] = read-out: LC50 (the source's name)

C=C1CC[C@@H]2[C@](C)(COC(C)=O)[C@H](OC(C)=O)CC[C@@]2(C)[C@H]1CC(Nc1ccc(S(=O)(=O)Nc2cc(C)on2)cc1)C1=CCOC1=O (some centres undefined)
GI50 (K562): 1.57 µM
TGI (K562): 8.42 µM
CC50 (K562; [3]): > 100 µM
GI50 (NCI-H322M): 4.68 µM
TGI (NCI-H322M): 16.1 µM
CC50 (NCI-H322M; [3]): 44.6 µM
GI50 (NCI-H522): 1.04 µM
TGI (NCI-H522): 2.42 µM
CC50 (NCI-H522; [3]): 5.61 µM
GI50 (COLO 205): 1.97 µM
TGI (COLO 205): 4.34 µM
CC50 (COLO 205; [3]): 9.55 µM
GI50 (HCC 2998): 2.14 µM
TGI (HCC 2998): 4.05 µM
CC50 (HCC 2998; [3]): 7.64 µM
GI50 (HCT-116): 1.12 µM
TGI (HCT-116): 2.39 µM
CC50 (HCT-116; [3]): 5.1 µM
GI50 (HT-29): 1.58 µM
TGI (HT-29): 3.09 µM
CC50 (HT-29; [3]): 6.04 µM
GI50 (SF-268): 2.35 µM
TGI (SF-268): 6.11 µM
CC50 (SF-268; [3]): 32.9 µM
GI50 (SNB-19 [1]): 3.12 µM
TGI (SNB-19 [1]): 12.2 µM
CC50 (SNB-19 [1]; [3]): 46.4 µM
GI50 (SNB-75): 2.03 µM
TGI (SNB-75): 11.5 µM
CC50 (SNB-75; [3]): 33.9 µM
GI50 (U-251): 1.89 µM
TGI (U-251): 3.4 µM
CC50 (U-251; [3]): 6.12 µM
GI50 (LOX IMVI): 1.18 µM
TGI (LOX IMVI): 2.54 µM
CC50 (LOX IMVI; [3]): 5.46 µM
GI50 (M14): 1.69 µM
TGI (M14): 4.17 µM
CC50 (M14; [3]): 10.8 µM
GI50 (SK-MEL-2): 2.04 µM
TGI (SK-MEL-2): 4.4 µM
CC50 (SK-MEL-2; [3]): 9.49 µM
GI50 (SK-MEL-28): 2.02 µM
LC50 (50% net cell kill) (SK-MEL-28): 9.2 µM
TGI (SK-MEL-28): 4.31 µM
GI50 (SK-MEL-5): 2.11 µM
TGI (SK-MEL-5): 4.65 µM
CC50 (SK-MEL-5; [3]): 11.7 µM
GI50 (OVCAR-3): 1.66 µM
TGI (OVCAR-3): 3.09 µM
CC50 (OVCAR-3; [3]): 5.75 µM
GI50 (OVCAR-4): 2.91 µM
LC50 (OVCAR-4): 35.1 µM
TGI (OVCAR-4): 10.5 µM
GI50 (OVCAR-5): 2.16 µM
LC50 (concentration causing net 50% loss of initial cells) (OVCAR-5): 7.61 µM
TGI (OVCAR-5): 4.05 µM
GI50 (OVCAR-8): 1.88 µM
TGI (OVCAR-8): 4.3 µM
CC50 (OVCAR-8; [3]): 9.83 µM
GI50 (786-0): 1.96 µM
LC50 (concentration giving net 50% loss of initial cells) (786-0): 6.82 µM
TGI (786-0): 3.66 µM
GI50 (A498): 7.69 µM
LC50 (concentration giving net 50% loss of initial cells) (A498): 45 µM
TGI (A498): 20.3 µM
GI50 (ACHN): 1.71 µM
TGI (ACHN): 3.48 µM
CC50 (ACHN; [3]): 7.05 µM
GI50 (RXF 393): 2.05 µM
TGI (RXF 393): 3.84 µM
CC50 (RXF 393; [3]): 7.22 µM
GI50 (MCF7): 0.59 µM
TGI (MCF7): 2.76 µM
GI50 (Hs-578T): 3.92 µM
LC50 (Hs-578T): > 100 µM
TGI (Hs-578T): 26.7 µM
GI50 (BT-549): 1.79 µM
TGI (BT-549): 3.47 µM
CC50 (BT-549; [3]): 6.73 µM
GI50 (T47D): 2.8 µM
TGI (T47D): 7.37 µM
CC50 (T47D; [3]): > 100 µM

C=C1CC[C@@H]2[C@](C)(COC(C)=O)[C@H](OC(C)=O)CC[C@@]2(C)[C@H]1CC(Nc1ccc(S(=O)(=O)Nc2nc(C)cc(C)n2)cc1)C1=CCOC1=O (some centres undefined)
growth at 10 µM (SNB-19 [2]): 100%
